# Results pooled from the literature.
# Protocols differ between the studies behind these lines.
# ADORA2B: Adenosine receptor A2b (ADORA2B, Homo sapiens, UniProt P29275)
# HTR4: 5-hydroxytryptamine receptor 4 (HTR4, Homo sapiens, UniProt Q13639)
# MMP13: Collagenase 3 (MMP13, Homo sapiens, UniProt P45452)
Compound,target,test,test system,conditions,Ki
COc1ccc(CCCn2ncc3c2nc(N)n2nc(-c4ccco4)nc32)cc1,"Adenosine receptor A1 (Mus musculus, UniProt Q60612)","ligand displacement, radioligand",,cell membranes,765 nM
CC(C)N1CCCn2c1nc1c2c(=O)n(C)c(=O)n1C,ADORA2B,"ligand displacement, radioligand",,cell membranes,> 10000 nM
C[C@H]1CN(C2COC2)CCN1c1ccc(Nc2cc(-c3ccnc(N4CCn5c(cc6c5CC(C)(C)C6)C4=O)c3CO)cn(C)c2=O)nc1,"Solute carrier organic anion transporter family member 1B1 (SLCO1B1, Homo sapiens, UniProt Q9Y6L6)","transporter uptake, inhibitor",HEK293,,1940 nM
CCCCN1CCC(COC(=O)c2ccc(N)c(OCF)c2)CC1,HTR4,"ligand displacement, radioligand",,,0.8 nM
C[C@]12CCC(=O)C=C1CC[C@@H]1[C@@H]2[C@@H](O)C[C@@]2(C)[C@H]1CC[C@]2(O)C(=O)CO,"G-protein coupled estrogen receptor 1 (GPER1, Homo sapiens, UniProt Q99527)","ligand displacement, radioligand",,,4400 nM
Oc1nc(SCc2ccc(Cl)cc2)nc2c1CCC2,MMP13,"enzyme activity, inhibitor",,,3300 nM
Nc1ncnc2c1ncn2[C@@H]1O[C@H](COP(=O)(O)OP(=O)(O)O)[C@@H](O)[C@H]1O,"nod (Drosophila melanogaster, UniProt P18105)","enzyme activity, inhibitor",,,~2000 nM
Cc1c(-c2ccccc2)oc2c(C(=O)OCCN3CCCCC3)cccc2c1=O,HTR4,"cell-free assay, radioligand",,cell membranes,> 10000 nM
C=CCN1CCCn2c1nc1c2c(=O)n(C)c(=O)n1C,ADORA2B,"ligand displacement, radioligand",,cell membranes,> 10000 nM
OC[C@@]12C[C@@H]1[C@@H](n1cnc3c(NC(C4CCCC4)C4CCCC4)nc(Cl)cc31)[C@H](O)[C@@H]2O,"Beta-3 adrenergic receptor (ADRB3, Homo sapiens, UniProt P13945)","cell-free assay, radioligand",,,4700 nM
CCCCn1c(=O)c2[nH]c(C34CC5CC(CC3C5)C4)nc2n(CCCO)c1=O,ADORA2B,"ligand displacement, radioligand",,cell membranes,48.6 nM
CCCCCCCCCCCCCC#CC(=O)O,"Fatty acid synthase (Plasmodium falciparum, UniProt Q965D7)","enzyme activity, inhibitor",,,4750 nM
CCCCN1CCCn2c1nc1c2c(=O)n(C)c(=O)n1C,ADORA2B,"ligand displacement, radioligand",,cell membranes,> 10000 nM
COC(=O)c1ccc(CSc2nc3c(c(=O)[nH]2)CCC3)cc1,MMP13,"enzyme activity, inhibitor",,,1500 nM
CCCC(C)N1CCCn2c1nc1c2c(=O)n(C)c(=O)n1C (stereo not shown),ADORA2B,"ligand displacement, radioligand",,cell membranes,> 10000 nM
N=C(N)N1CCC[C@H]1c1nc(-c2ccc(CCC3CCCCC3)c(C(F)(F)F)c2)no1,"Sphingosine kinase 2 (Sphk2, Mus musculus, UniProt Q9JIA7)","enzyme activity, inhibitor",,,110 nM
